Results as given in ChEMBL document CHEMBL4680371, “Design and Structure-Activity Relationship of a Potent Furin Inhibitor Derived from Influenza Hemagglutinin” (ACS Med Chem Lett, 2021).
Where a SMILES comes first, the peptide text is derived from it.

What follows are compounds tested against Furin (Homo sapiens, UniProt P09958) (assay: Inhibition of recombinant soluble human furin using pyroGlu-Arg-Thr-Lys-Arg-methyl-coumaryl-7-amide as substrate measured after 1 hr).
Chain of Furin (P09958 whole entry): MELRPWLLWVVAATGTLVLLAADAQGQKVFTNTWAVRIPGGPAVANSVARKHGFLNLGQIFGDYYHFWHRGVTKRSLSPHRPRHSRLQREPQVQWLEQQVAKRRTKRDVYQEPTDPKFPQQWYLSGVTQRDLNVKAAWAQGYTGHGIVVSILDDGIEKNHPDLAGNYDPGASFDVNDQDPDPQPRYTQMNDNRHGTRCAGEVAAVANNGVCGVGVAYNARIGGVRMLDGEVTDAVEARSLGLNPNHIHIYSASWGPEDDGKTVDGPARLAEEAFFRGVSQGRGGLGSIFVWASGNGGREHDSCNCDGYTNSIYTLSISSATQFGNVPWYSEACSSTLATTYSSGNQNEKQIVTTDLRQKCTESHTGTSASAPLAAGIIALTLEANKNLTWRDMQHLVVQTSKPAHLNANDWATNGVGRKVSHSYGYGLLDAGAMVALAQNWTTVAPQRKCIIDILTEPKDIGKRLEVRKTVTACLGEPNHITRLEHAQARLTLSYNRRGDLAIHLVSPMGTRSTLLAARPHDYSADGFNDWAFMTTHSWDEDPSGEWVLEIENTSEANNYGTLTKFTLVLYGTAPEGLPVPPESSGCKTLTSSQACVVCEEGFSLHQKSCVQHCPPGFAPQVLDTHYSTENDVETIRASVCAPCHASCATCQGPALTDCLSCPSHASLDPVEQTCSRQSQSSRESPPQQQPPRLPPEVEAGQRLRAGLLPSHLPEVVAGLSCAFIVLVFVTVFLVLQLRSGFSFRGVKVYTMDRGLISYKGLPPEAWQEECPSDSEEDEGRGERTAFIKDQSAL
Procedure, shortened: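 Soluble human recombinant furin was tested in a competitive kinetic assay. Ki is reported as the mean ± SD of at least two independent experiments.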
In the case of `CC(=O)N[C@@H](CC(=O)O)C(=O)N[C@@H](C)C(=O)N[C@@H](CCCNC(=N)N)C(=O)N[C@@H](CCCNC(=N)N)C(=O)N[C@@H](CCCNC(=N)N)C(=O)N[C@@H](CCCCN)C(=O)N[C@@H](CCCCN)C(=O)N[C@@H](CCCNC(=N)N)C(=O)N[C@H](C(N)=O)[C@@H](C)O`, the Ki is reported as 20 nM.
Work on `CC(=O)N[C@@H](CCCNC(=N)N)C(=O)N[C@@H](CC(=O)O)C(=O)N[C@@H](CCCNC(=N)N)C(=O)N[C@@H](CCCNC(=N)N)C(=O)N[C@@H](CCCNC(=N)N)C(=O)N[C@@H](CCCCN)C(=O)N[C@@H](CCCCN)C(=O)N[C@@H](CCCNC(=N)N)C(=O)N[C@H](C(N)=O)[C@@H](C)O` yielded a Ki of 33 nM.
Compound `CC(=O)N[C@@H](CCCNC(=N)N)C(=O)N[C@@H](C)C(=O)N[C@@H](CCCNC(=N)N)C(=O)N[C@@H](C)C(=O)N[C@@H](CCCNC(=N)N)C(=O)N[C@@H](CCCCN)C(=O)N[C@@H](CCCCN)C(=O)N[C@@H](CCCNC(=N)N)C(=O)N[C@H](C(N)=O)[C@@H](C)O` has a Ki of 11 nM.
`CC(=O)N[C@@H](CCCNC(=N)N)C(=O)N[C@@H](C)C(=O)N[C@@H](CCCNC(=N)N)C(=O)N[C@@H](CC(C)C)C(=O)N[C@@H](CCCNC(=N)N)C(=O)N[C@@H](CCCCN)C(=O)N[C@@H](CCCCN)C(=O)N[C@@H](CCCNC(=N)N)C(=O)N[C@H](C(N)=O)[C@@H](C)O` was tested, and the Ki was 11 nM.
In the case of `CC(=O)N[C@@H](CCCNC(=N)N)C(=O)N[C@@H](C)C(=O)N[C@@H](CCCNC(=N)N)C(=O)N[C@@H](CCC(N)=O)C(=O)N[C@@H](CCCNC(=N)N)C(=O)N[C@@H](CCCCN)C(=O)N[C@@H](CCCCN)C(=O)N[C@@H](CCCNC(=N)N)C(=O)N[C@H](C(N)=O)[C@@H](C)O`, the Ki is reported as 19 nM.
For `CC(=O)N[C@@H](CCCNC(=N)N)C(=O)N[C@@H](C)C(=O)N[C@H](C(=O)N[C@@H](CCCNC(=N)N)C(=O)N[C@@H](CCCNC(=N)N)C(=O)N[C@@H](CCCCN)C(=O)N[C@@H](CCCCN)C(=O)N[C@@H](CCCNC(=N)N)C(=O)N[C@H](C(N)=O)[C@@H](C)O)[C@@H](C)O`, the Ki was 28 nM.
In the case of `CC(=O)N[C@@H](CCCNC(=N)N)C(=O)N[C@@H](CCC(N)=O)C(=O)N[C@@H](CCCNC(=N)N)C(=O)N[C@@H](CCCNC(=N)N)C(=O)N[C@@H](CCCNC(=N)N)C(=O)N[C@@H](CCCCN)C(=O)N[C@@H](CCCCN)C(=O)N[C@@H](CCCNC(=N)N)C(=O)N[C@H](C(N)=O)[C@@H](C)O`, the Ki is reported as 19 nM.
`CC(=O)N[C@@H](C)C(=O)N[C@@H](C)C(=O)N[C@@H](CCCNC(=N)N)C(=O)N[C@@H](CCCNC(=N)N)C(=O)N[C@@H](CCCNC(=N)N)C(=O)N[C@@H](CCCCN)C(=O)N[C@@H](CCCCN)C(=O)N[C@@H](CCCNC(=N)N)C(=O)N[C@H](C(N)=O)[C@@H](C)O` showed a Ki of 11 nM.
In the case of `CC(=O)N[C@@H](CCCNC(=N)N)C(=O)N[C@@H](C)C(=O)N[C@@H](CC(=O)O)C(=O)N[C@@H](CCCNC(=N)N)C(=O)N[C@@H](CCCNC(=N)N)C(=O)N[C@@H](CCCCN)C(=O)N[C@@H](CCCCN)C(=O)N[C@@H](CCCNC(=N)N)C(=O)N[C@H](C(N)=O)[C@@H](C)O`, the Ki is reported as 270 nM.
`CC(=O)N[C@@H](C)C(=O)N[C@H](C(=O)N[C@@H](CCCNC(=N)N)C(=O)N[C@@H](CCCNC(=N)N)C(=O)N[C@@H](CCCNC(=N)N)C(=O)N[C@@H](CCCCN)C(=O)N[C@@H](CCCCN)C(=O)N[C@@H](CCCNC(=N)N)C(=O)N[C@H](C(N)=O)[C@@H](C)O)C(C)C` (Ac-AVRRRKKRT-NH2) showed a Ki of 10 nM.
`CC[C@H](C)[C@H](NC(=O)[C@H](CCCNC(=N)N)NC(=O)[C@H](C)NC(=O)[C@H](CCC(=O)O)NC(C)=O)C(=O)N[C@@H](CCCNC(=N)N)C(=O)N[C@@H](CCCCN)C(=O)N[C@@H](CCCCN)C(=O)N[C@@H](CCCNC(=N)N)C(=O)N[C@H](C(N)=O)[C@@H](C)O` (Ac-EARIRKKRT-NH2) was tested, and the Ki was 12 nM.
With `CC(=O)N[C@@H](CCCNC(=N)N)C(=O)N[C@@H](C)C(=O)N[C@@H](CCC(=O)O)C(=O)N[C@@H](CCCNC(=N)N)C(=O)N[C@@H](CCCNC(=N)N)C(=O)N[C@@H](CCCCN)C(=O)N[C@@H](CCCCN)C(=O)N[C@@H](CCCNC(=N)N)C(=O)N[C@H](C(N)=O)[C@@H](C)O` the Ki was 140 nM.
`CC(=O)N[C@@H](CCCNC(=N)N)C(=O)N[C@@H](C)C(=O)N[C@@H](CCCNC(=N)N)C(=O)N[C@@H](CO)C(=O)N[C@@H](CCCNC(=N)N)C(=O)N[C@@H](CCCCN)C(=O)N[C@@H](CCCCN)C(=O)N[C@@H](CCCNC(=N)N)C(=O)N[C@H](C(N)=O)[C@@H](C)O` was tested, and the Ki was 9 nM.
Work on `CC(=O)N[C@@H](CCC(N)=O)C(=O)N[C@@H](C)C(=O)N[C@@H](CCCNC(=N)N)C(=O)N[C@@H](CCCNC(=N)N)C(=O)N[C@@H](CCCNC(=N)N)C(=O)N[C@@H](CCCCN)C(=O)N[C@@H](CCCCN)C(=O)N[C@@H](CCCNC(=N)N)C(=O)N[C@H](C(N)=O)[C@@H](C)O` yielded a Ki of 10 nM.
`CC(=O)N[C@@H](CC(N)=O)C(=O)N[C@@H](C)C(=O)N[C@@H](CCCNC(=N)N)C(=O)N[C@@H](CCCNC(=N)N)C(=O)N[C@@H](CCCNC(=N)N)C(=O)N[C@@H](CCCCN)C(=O)N[C@@H](CCCCN)C(=O)N[C@@H](CCCNC(=N)N)C(=O)N[C@H](C(N)=O)[C@@H](C)O` showed a Ki of 12 nM.
With `CC(=O)N[C@@H](CCCNC(=N)N)C(=O)N[C@@H](C)C(=O)N[C@@H](CCCNC(=N)N)C(=O)N[C@@H](CC(=O)O)C(=O)N[C@@H](CCCNC(=N)N)C(=O)N[C@@H](CCCCN)C(=O)N[C@@H](CCCCN)C(=O)N[C@@H](CCCNC(=N)N)C(=O)N[C@H](C(N)=O)[C@@H](C)O` the Ki was 130 nM.
Compound `CC(=O)N[C@@H](CCCNC(=N)N)C(=O)NCC(=O)N[C@@H](CCCNC(=N)N)C(=O)N[C@@H](CCCNC(=N)N)C(=O)N[C@@H](CCCNC(=N)N)C(=O)N[C@@H](CCCCN)C(=O)N[C@@H](CCCCN)C(=O)N[C@@H](CCCNC(=N)N)C(=O)N[C@H](C(N)=O)[C@@H](C)O` has a Ki of 17 nM.
`CC[C@H](NC(=O)[C@H](CCCNC(=N)N)NC(=O)[C@H](C)NC(=O)[C@@H]1CCCN1C(C)=O)C(=O)N[C@@H](CCCNC(=N)N)C(=O)N[C@@H](CCCCN)C(=O)N[C@@H](CCCCN)C(=O)N[C@@H](CCCNC(=N)N)C(=O)N[C@H](C(N)=O)[C@@H](C)O` was tested, and the Ki was 10 nM.
`CC(=O)N[C@@H](CCCNC(=N)N)C(=O)N[C@@H](CCCNC(=N)N)C(=O)N[C@@H](CCCNC(=N)N)C(=O)N[C@@H](CCCNC(=N)N)C(=O)N[C@@H](CCCNC(=N)N)C(=O)N[C@@H](CCCCN)C(=O)N[C@@H](CCCCN)C(=O)N[C@@H](CCCNC(=N)N)C(=O)N[C@H](C(N)=O)[C@@H](C)O` showed a Ki of 23 nM.
Work on `CC[C@H](NC(=O)[C@H](CCCNC(=N)N)NC(=O)[C@H](C)NC(=O)[C@H](CO)NC(C)=O)C(=O)N[C@@H](CCCNC(=N)N)C(=O)N[C@@H](CCCCN)C(=O)N[C@@H](CCCCN)C(=O)N[C@@H](CCCNC(=N)N)C(=O)N[C@H](C(N)=O)[C@@H](C)O` yielded a Ki of 11 nM.
In the case of `CC(=O)N[C@@H](CCCNC(=N)N)C(=O)N[C@@H](C)C(=O)N[C@@H](CCCNC(=N)N)C(=O)N[C@H](C(=O)N[C@@H](CCCNC(=N)N)C(=O)N[C@@H](CCCCN)C(=O)N[C@@H](CCCCN)C(=O)N[C@@H](CCCNC(=N)N)C(=O)N[C@H](C(N)=O)[C@@H](C)O)C(C)(C)C`, the Ki is reported as 16 nM.
For `CC(=O)N[C@@H](CCCNC(=N)N)C(=O)N[C@@H](CO)C(=O)N[C@@H](CCCNC(=N)N)C(=O)N[C@@H](CCCNC(=N)N)C(=O)N[C@@H](CCCNC(=N)N)C(=O)N[C@@H](CCCCN)C(=O)N[C@@H](CCCCN)C(=O)N[C@@H](CCCNC(=N)N)C(=O)N[C@H](C(N)=O)[C@@H](C)O`, the Ki was 15 nM.
